Source: ChEMBL document CHEMBL1141302, “Anti-Helicobacter pylori and thrombin inhibitory components from Chinese dragon's blood, Dracaena cochinchinensis” (J Nat Prod, 2007)
≈ marks a conversion by molar mass, not a printed value.

What was measured:
Helicobacter pylori = assay: Antibacterial activity against Helicobacter pylori ATCC 43504 by agar dilution method; type: functional
Summary of the method: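 Mueller-Hinton agar plates with 7% lysed sheep blood and 2-fold serial dilutions of compound; spots of 5 µL bacterial suspension (10^7 cfu/mL) by multipoint inoculator; 37°C for 3 days, microaerobic (5% O2, 10% CO2, 85% N2, 98% humidity). MIC read as lowest inhibitory concentration; drug-free and DMSO-dilution plates as negative controls.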

Prothrombin = Prothrombin (Homo sapiens, UniProt P00734); assay: Inhibition of human thrombin
Dipeptidyl peptidase 4 = Dipeptidyl peptidase 4 (Homo sapiens, UniProt P27487); assay: Inhibition of human recombinant DPP4
Sequence of Dipeptidyl peptidase 4 (P27487 whole entry): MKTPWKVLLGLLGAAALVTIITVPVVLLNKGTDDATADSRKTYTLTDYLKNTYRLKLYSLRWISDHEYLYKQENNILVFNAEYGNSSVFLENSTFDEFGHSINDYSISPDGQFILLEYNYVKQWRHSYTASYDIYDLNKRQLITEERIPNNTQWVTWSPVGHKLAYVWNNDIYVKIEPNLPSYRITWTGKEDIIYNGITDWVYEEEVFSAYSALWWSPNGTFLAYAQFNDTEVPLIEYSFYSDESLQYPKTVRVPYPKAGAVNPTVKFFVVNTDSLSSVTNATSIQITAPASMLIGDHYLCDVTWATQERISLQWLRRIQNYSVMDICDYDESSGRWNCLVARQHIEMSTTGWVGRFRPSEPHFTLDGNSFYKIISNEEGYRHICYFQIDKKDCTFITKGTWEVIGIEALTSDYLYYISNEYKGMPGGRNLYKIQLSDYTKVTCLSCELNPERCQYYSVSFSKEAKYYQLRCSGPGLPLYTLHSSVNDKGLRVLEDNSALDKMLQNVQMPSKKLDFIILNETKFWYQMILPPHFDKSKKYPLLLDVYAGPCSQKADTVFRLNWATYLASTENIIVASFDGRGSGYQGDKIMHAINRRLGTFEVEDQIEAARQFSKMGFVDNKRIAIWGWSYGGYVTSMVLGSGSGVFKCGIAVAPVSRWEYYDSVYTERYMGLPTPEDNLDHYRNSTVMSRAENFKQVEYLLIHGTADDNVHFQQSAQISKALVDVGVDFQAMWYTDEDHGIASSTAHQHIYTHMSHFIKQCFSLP
Summary of the method: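 Recombinant human DPP-IV, expressed and purified in-house, at 0.01 nM in 100 mM Hepes pH 7.5 with 10 µM Ala-Pro-AMC substrate and 2% DMSO.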

| Compound | MIC (Helicobacter pylori) [µM] | IC50 (Prothrombin) [µM] | IC50 (Dipeptidyl peptidase 4) [µM] |
| --- | --- | --- | --- |
| CC1(C)S[C@@H]2[C@H](NC(=O)[C@H](N)c3ccc(O)cc3)C(=O)N2[C@H]1C(=O)O [AMOXICILLIN] | 0.08 (≈ 0.0292 µg/mL) |  |  |
| COc1cc(O)c2c(c1C)O[C@H](c1ccc(O)cc1)CC2 | 55.9 (≈ 16 µg/mL) |  |  |
| COc1cc(O)ccc1CCC(c1ccc(O)cc1)c1cc2c(c(C)c1O)O[C@@H](c1ccc(O)cc1)CC2 (stereo not given in full) | 62.5 (≈ 32 µg/mL) | 21.5 | > 39.1 |
| COc1cc(O)ccc1CCC(=O)c1ccc(O)cc1 | 235 (≈ 64.1 µg/mL) |  |  |
| COc1ccc2c(c1C)O[C@@H](c1ccc(O)cc1)CC2 | 59.3 (≈ 16 µg/mL) |  |  |
| COC1=CC(=O)C=C(OC)C1(O)CCC(=O)c1ccc(O)cc1 [COCHINCHINENONE] | 201 (≈ 64.1 µg/mL) |  |  |
| COc1cc(O)cc(OC)c1CCC(=O)c1ccc(O)cc1 | 212 (≈ 64.1 µg/mL) |  |  |
| COc1ccc(CCC(=O)c2ccc(O)cc2)c(OC)c1 | 224 (≈ 64.1 µg/mL) |  |  |
| COc1ccc(C(CCc2ccc(O)cc2OC)c2c(O)cc(OC)cc2/C=C/c2ccc(O)cc2)cc1 (stereo not given) [COCHINCHINENENE B] | 62.5 (≈ 32 µg/mL) | 17.8 | > 39.1 |
| COc1c(O)ccc2c1OCC(Cc1ccc(O)cc1)C2 (stereo not given) | 55.9 (≈ 16 µg/mL) |  |  |
| COc1cc(O)c(C(CCc2ccc(O)cc2OC)c2ccc(O)cc2)cc1CCC(=O)c1ccc(O)cc1 (stereo not given) | 60.6 (≈ 32 µg/mL) | 26.3 | > 36.9 |
| O=C(CCc1ccc(O)cc1O)c1ccc(O)cc1 | 248 (≈ 64.1 µg/mL) |  |  |
| COc1ccc([C@@H]2CCc3ccc(O)cc3O2)cc1 | 250 (≈ 64.1 µg/mL) |  |  |
| COc1cc(O)cc(O)c1CCC(=O)c1ccc(O)cc1 | 111 (≈ 32 µg/mL) |  |  |
| COc1cc(O)ccc1C(=O)/C=C/c1ccc(O)cc1 | 118 (≈ 32 µg/mL) |  |  |
| Cc1c(O)ccc2c1O[C@H](c1ccc(O)cc1)CC2 | 31.3 (≈ 8.02 µg/mL) |  |  |
| Cc1ncc([N+](=O)[O-])n1CCO [METRONIDAZOLE] | 748 (≈ 128 µg/mL) |  |  |
| COc1cc(OC)c(C(CCc2ccc(O)cc2OC)c2ccc(O)cc2)cc1CCC(=O)c1ccc(O)cc1 (stereo not given) [COCHINCHINENIN B] | 29.5 (≈ 16 µg/mL) | 12.3 | > 36.9 |
| COc1ccc(C(CCc2ccc(O)cc2OC)c2cc(CCC(=O)c3ccc(O)cc3)c(OC)cc2O)cc1 (stereo not given) [COCHINCHINENIN C] | 29.5 (≈ 16 µg/mL) | > 9.2 | > 36.9 |
| COc1ccc(C(CCc2ccc(O)cc2OC)c2c(OC)cc(/C=C/c3ccc(O)cc3)cc2OC)cc1 (stereo not given) [COCHINCHINENENE A] | 60.8 (≈ 32 µg/mL) | > 9.5 | > 36.9 |
| COc1ccc(/C=C/c2cc(O)cc(O)c2)cc1 [RESVERATROL 4'-METHYL ETHER] | 264 (≈ 64.1 µg/mL) |  |  |
| Oc1ccc(/C=C/c2cc(O)cc(O)c2)cc1 [RESVERATROL] | 281 (≈ 64.1 µg/mL) |  |  |
| COc1cc(O)ccc1CCC(c1ccc(O)cc1)c1c(O)cc(O)cc1/C=C/c1ccc(O)cc1 (stereo not given) [COCHINCHINENENE D] | 66.1 (≈ 32 µg/mL) | > 41.3 | > 41.3 |
| COc1cc(O)ccc1CCC(c1ccc(O)cc1)c1c(/C=C/c2ccc(O)cc2)cc(O)cc1OC (stereo not given) [COCHINCHINENENE C] | 64.3 (≈ 32.1 µg/mL) | 26.7 | > 40.2 |
